# From ChEMBL document CHEMBL1140566, “Discovery of novel isoxazolines as anti-tuberculosis agents” (Bioorg Med Chem Lett, 2007)
# Legend:
# [1] = Protein binding in rat; assay type: ADME, organism-based; settings: plasma, read-out: PB (converted)
# In short: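 Plasma protein binding was measured by equilibrium dialysis in RED devices and reported as percent bound.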
# [2] = Stability in rat liver microsomes after 90 mins; assay type: ADME, Microsome; settings: read-out: Stability
# In short: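 Compounds were incubated with pooled rat liver microsomes and loss of parent was monitored. Intact parent was quantified by LC-MS/MS and reported as % remaining at 90 min.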
# [3] = Solubility at pH 7.4 by shake-flask method; assay type: physicochemical; settings: buffer
# In short: (§1)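 Aqueous solubility was determined by a miniaturized shake-flask method at pH 6.0 and at pH 7.4, reported in mg/L.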
# [4] = system: Mycobacterium tuberculosis; assay: Antituberculosis activity against Mycobacterium tuberculosis by microbroth dilution method; assay type: functional
# In short: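 M. tuberculosis susceptibility was measured by microbroth dilution and reported as MIC90 in μg/mL.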
# [5] = Solubility at pH 6.0 by shake-flask method; assay type: physicochemical; settings: buffer; in short: as §1
# [6] = Clearance in rat at 10 mg/kg, iv; assay type: ADME, organism-based; design: dose 10 mg/kg, route intravenous; settings: in vivo
# In short: (§2)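 Rats were given single doses at 10 mg/kg intravenously or 100 mg/kg orally. Half-life, AUC to infinity (μg·hr/L), volume of distribution (L/kg) and clearance (L/hr/kg) were derived for each route. Oral bioavailability was calculated relative to the IV dose.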
# [7] = Volume of distribution in rat at 10 mg/kg, iv; assay type: ADME, organism-based; design: dose 10 mg/kg, route intravenous; settings: in vivo; in short: as §2
# [8] = Half life in rat at 100 mg/kg, po; assay type: ADME, organism-based; design: dose 100 mg/kg, route oral; settings: in vivo; in short: as §2
# [9] = AUC (0 to infinity) in rat at 10 mg/kg, iv; assay type: ADME, organism-based; design: time infinity, dose 10 mg/kg, route intravenous; settings: plasma; in short: as §2
# [10] = Half life in rat at 10 mg/kg, iv; assay type: ADME, organism-based; design: dose 10 mg/kg, route intravenous; settings: in vivo; in short: as §2
# [11] = Clearance in rat at 100 mg/kg, po; assay type: ADME, organism-based; design: dose 100 mg/kg, route oral; settings: in vivo; in short: as §2
# [12] = system: Mycobacterium tuberculosis; assay: Antituberculosis activity in Mycobacterium tuberculosis infected rat assessed as reduction of colony formation; assay type: functional
# Rattus norvegicus = assay: Volume of distribution in rat at 100 mg/kg, po; assay type: ADME, organism-based; design: dose 100 mg/kg, route oral; settings: in vivo; in short: as §2
# [13] = AUC (0 to infinity) in rat at […]; assay type: ADME, organism-based; design: time infinity; settings: plasma
# [14] = Bioavailability in rat at 100 mg/kg, po; assay type: ADME, organism-based; settings: in vivo; in short: as §2
Structure (SMILES),fraction unbound [1],remaining at 1.5 h [2] [%],MIC90 [4] [ng/mL],solubility thermodynamic [5] [µg/mL],Log10 cfu [12],further results
O=[N+]([O-])c1ccc(C2=NOC(c3ccc(N4CCCCC4)cc3)C2)o1 (stereo not given),0.012,6,1.56,0.017,,Solubility [3]: 0.014 µg/mL
CCCC1=NOC(c2ccc(N3CCN(Cc4ccccc4)CC3)cc2)C1 (stereo not given),,,> 200000,,,
CCOC(=O)C1=NOC(c2ccc(N3CCN(Cc4ccccc4)CC3)cc2)C1 (stereo not given),,,1560,,,
O=[N+]([O-])c1ccc(C2=NOC(c3ccc(N4CCN(Cc5ccccc5)CC4)cc3)C2)o1 (stereo not given),0.001,31,0.05,3.34,0.64,clearance [6]: 8.83 mL/min/kg; solubility thermodynamic [3]: 0.236 µg/mL; Vd [7]: 2 L/kg; half-life [8]: 4.2 h; AUC(0-inf) [9]: 19100 ng·h/mL; half-life [10]: 2.6 h; CL/F [11]: 26.3 mL/min/kg; Vd (Rattus norvegicus): 9.3 L/kg; AUC(0-inf) [13]: 65900 ng·h/mL; bioavailability [14]: 34.5%
CCOC(=O)N1CCN(c2ccc(C3CC(c4ccc([N+](=O)[O-])o4)=NO3)cc2)CC1 (stereo not given),0.01,12,0.1,4,0.59,solubility thermodynamic [3]: 3.6 µg/mL
CC(C)NC(=O)N1CCN(c2ccc(C3CC(c4ccc([N+](=O)[O-])o4)=NO3)cc2)CC1 (stereo not given),0.027,26,0.2,27.7,0.83,solubility thermodynamic [3]: 20 µg/mL
O=[N+]([O-])c1ccc(C2=NOC(c3ccc(N4CCN(Cc5ccccc5)CC4)cc3)C2)cc1 (stereo not given),,,> 200000,,,
CC(C)(C)OC(=O)N1CCN(c2ccc(C3CC(c4ccc([N+](=O)[O-])o4)=NO3)cc2)CC1 (stereo not given),,,0.1,,,
c1ccc(CN2CCN(c3ccc(C4CC(c5ccncc5)=NO4)cc3)CC2)cc1 (stereo not given),,,50000,,,
c1ccc(CN2CCN(c3ccc(C4CC(c5ccccn5)=NO4)cc3)CC2)cc1 (stereo not given),,,> 200000,,,
NNC(=O)c1ccncc1 [ISONIAZID],,,25,,3.98,
